Measured values taken from ChEMBL document CHEMBL3593234, “Lanostane Triterpenes from the Tibetan Medicinal Mushroom Ganoderma leucocontextum and Their Inhibitory Effects on HMG-CoA Reductase and α-Glucosidase” (J Nat Prod, 2015).

Assays:
[1] = target: T1, 3-hydroxy-3-methylglutaryl-coenzyme A reductase (Sus scrofa, UniProt Q1W675); assay: Inhibition of pig liver microsomes HMG-CoA reductase incubated for 5 mins in using HMG-CoA and NADPH by colorimetric method
T1 sequence (Q1W675 whole entry): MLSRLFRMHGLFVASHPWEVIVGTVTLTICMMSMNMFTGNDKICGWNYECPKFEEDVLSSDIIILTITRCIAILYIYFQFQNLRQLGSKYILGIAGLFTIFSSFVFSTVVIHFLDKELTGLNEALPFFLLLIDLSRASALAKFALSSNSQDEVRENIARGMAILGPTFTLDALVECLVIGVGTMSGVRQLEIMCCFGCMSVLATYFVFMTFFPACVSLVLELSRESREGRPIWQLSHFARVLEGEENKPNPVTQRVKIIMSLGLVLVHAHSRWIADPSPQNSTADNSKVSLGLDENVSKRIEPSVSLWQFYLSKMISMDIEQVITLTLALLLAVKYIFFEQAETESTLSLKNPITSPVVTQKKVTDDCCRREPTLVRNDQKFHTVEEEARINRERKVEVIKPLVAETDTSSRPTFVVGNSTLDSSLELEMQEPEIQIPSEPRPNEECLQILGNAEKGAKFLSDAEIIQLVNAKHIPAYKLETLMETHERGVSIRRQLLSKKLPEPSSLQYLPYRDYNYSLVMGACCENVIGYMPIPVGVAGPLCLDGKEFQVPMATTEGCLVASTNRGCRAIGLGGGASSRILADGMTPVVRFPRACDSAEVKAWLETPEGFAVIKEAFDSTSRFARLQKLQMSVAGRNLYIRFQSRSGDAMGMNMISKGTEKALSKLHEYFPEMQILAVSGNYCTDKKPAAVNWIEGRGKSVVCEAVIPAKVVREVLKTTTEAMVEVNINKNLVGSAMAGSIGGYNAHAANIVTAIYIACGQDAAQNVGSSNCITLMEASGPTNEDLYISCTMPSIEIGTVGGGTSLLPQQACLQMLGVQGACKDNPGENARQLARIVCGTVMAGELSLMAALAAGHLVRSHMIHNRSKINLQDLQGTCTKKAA
Procedure, shortened: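 Pig liver microsomal HMG-CoA reductase at about 4 U/mL final, with compound at 2.5–80 μM final and 200 μM HMG-CoA. Buffer was 0.1 mol/L potassium phosphate pH 7.0 with EDTA, dithiothreitol and BSA. After 5 min at 37 °C, 100 μM NADPH was added for 15 min at 37 °C. Absorbance was read at 340 nm, with percent inhibition from blank-corrected OD.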

[2] = Inhibition of Baker's yeast alpha-glucosidase; design: species or system Saccharomyces cerevisiae
Procedure, shortened: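 Baker's yeast α-glucosidase assay read by absorbance at 405 nm. Control wells got phosphate buffer instead of compound, and blanks got buffer instead of enzyme. Percent inhibition was calculated from blank-corrected OD of test versus control wells.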

[3] = test system: K562; assay: Cytotoxicity against human K562 cells by MTT method; format: functional, cell-based
[4] = test system: PC-3; assay: Cytotoxicity against human PC3 cells by MTT method; format: functional, cell-based
[5] = Inhibition of alpha-glucosidase in rat intestinal mucosa pre-incubated for 40 mins using p-nitrophenyl-alpha-D-glucopyranoside substrate; format: tissue-based
Procedure, shortened: (§1)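 Rat intestinal mucosa powder (1.0 g) was suspended in 3 mL 0.9% saline and sonicated at 4 °C (12 × 30 s), then spun at 10000g, 4 °C, 30 min; the supernatant served as enzyme. Compound in DMSO was mixed with substrate (maltose, sucrose or p-nitrophenyl-α-D-glucopyranoside) in 0.1 M phosphate buffer pH 6.9 and preincubated 40 min. Glucose was read by GOD kit at 550 nm, with blank-corrected percent inhibition.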

[6] = target: Sucrase-isomaltase, intestinal (Rattus norvegicus, UniProt P23739); assay: Inhibition of sucrase in rat intestinal mucosa pre-incubated for 40 mins using sucrose substrate; format: tissue-based; procedure, shortened: as §1
Chain of Sucrase-isomaltase, intestinal (P23739 1-1013 limits assumed): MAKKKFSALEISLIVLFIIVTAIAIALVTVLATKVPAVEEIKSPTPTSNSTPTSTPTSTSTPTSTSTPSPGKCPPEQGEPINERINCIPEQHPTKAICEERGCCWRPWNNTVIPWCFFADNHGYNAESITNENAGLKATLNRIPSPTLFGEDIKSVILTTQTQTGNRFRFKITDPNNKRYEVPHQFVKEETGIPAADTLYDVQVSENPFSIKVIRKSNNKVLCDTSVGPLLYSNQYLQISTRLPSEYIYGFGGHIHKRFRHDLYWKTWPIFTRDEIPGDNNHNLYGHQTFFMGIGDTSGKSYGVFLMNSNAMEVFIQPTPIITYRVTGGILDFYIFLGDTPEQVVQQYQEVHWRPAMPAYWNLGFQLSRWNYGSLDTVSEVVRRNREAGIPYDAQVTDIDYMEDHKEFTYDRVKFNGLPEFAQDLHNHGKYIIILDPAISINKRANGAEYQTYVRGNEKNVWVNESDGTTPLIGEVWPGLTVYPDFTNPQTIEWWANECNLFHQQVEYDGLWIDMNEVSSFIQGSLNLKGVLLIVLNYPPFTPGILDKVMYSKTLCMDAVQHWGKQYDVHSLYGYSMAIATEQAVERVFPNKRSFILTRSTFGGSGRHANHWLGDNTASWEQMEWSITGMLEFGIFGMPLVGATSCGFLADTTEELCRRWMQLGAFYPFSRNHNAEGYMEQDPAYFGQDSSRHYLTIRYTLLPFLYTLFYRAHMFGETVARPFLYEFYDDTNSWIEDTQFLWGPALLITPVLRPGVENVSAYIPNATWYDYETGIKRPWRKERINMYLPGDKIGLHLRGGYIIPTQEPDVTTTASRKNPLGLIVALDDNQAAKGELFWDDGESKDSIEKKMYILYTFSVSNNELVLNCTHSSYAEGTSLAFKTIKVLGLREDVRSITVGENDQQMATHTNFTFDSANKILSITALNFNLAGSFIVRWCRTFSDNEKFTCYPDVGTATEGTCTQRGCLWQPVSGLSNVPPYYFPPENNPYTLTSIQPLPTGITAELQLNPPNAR
Chain of Sucrase-isomaltase, intestinal (P23739 1014-1841 limits assumed): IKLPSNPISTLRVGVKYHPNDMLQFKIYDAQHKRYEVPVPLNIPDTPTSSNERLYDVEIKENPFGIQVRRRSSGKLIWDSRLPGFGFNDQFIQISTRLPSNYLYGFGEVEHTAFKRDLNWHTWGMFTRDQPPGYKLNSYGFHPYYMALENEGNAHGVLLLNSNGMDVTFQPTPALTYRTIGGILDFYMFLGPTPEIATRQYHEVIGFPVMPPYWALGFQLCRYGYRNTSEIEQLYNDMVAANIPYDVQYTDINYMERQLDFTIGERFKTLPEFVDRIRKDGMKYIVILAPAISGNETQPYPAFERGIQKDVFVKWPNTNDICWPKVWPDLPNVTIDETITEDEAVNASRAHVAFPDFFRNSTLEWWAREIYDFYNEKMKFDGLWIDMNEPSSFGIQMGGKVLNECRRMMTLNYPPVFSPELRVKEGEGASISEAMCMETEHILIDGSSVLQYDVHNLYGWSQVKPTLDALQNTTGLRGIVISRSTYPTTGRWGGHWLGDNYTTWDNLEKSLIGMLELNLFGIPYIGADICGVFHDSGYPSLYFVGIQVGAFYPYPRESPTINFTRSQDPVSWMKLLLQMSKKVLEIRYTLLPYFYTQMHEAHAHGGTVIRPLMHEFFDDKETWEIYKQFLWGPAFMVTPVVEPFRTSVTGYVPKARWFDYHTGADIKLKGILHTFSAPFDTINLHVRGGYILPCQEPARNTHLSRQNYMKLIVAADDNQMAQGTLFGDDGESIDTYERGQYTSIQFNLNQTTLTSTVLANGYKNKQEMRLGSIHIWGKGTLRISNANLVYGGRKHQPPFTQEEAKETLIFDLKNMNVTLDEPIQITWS

| Compound | IC50 [1] [µM] | IC50 [2] [µM] | IC50 ([3]; Homo sapiens, K562) [µM] | IC50 ([4]; Homo sapiens, PC-3) [µM] | IC50 [5] [µM] | IC50 [6] [µM] | IC50 ([3]; k562) [µM] | IC50 ([4]; pc-3) [µM] |
| --- | --- | --- | --- | --- | --- | --- | --- | --- |
| C/C(=C\CC[C@@H](C)[C@H]1CC(=O)[C@@]2(C)C3=C(C(=O)[C@H](O)[C@]12C)[C@@]1(C)CCC(=O)[C@@](C)(CO)[C@@H]1C[C@@H]3O)C(=O)O | > 100 | 12.7 | > 200 | > 200 | – | – | – | – |
| C/C(=C\CC[C@@H](C)[C@H]1CC[C@@]2(C)C3=C(C(=O)C[C@]12C)[C@@]1(C)CCC(=O)[C@@](C)(CO)[C@@H]1C[C@@H]3O)C(=O)O | 17.1 | > 50 | 17.8 | > 200 | – | – | – | – |
| C[C@H](CCC=C(CO)CO)[C@H]1CC[C@@]2(C)C3=C(C(=O)C[C@]12C)[C@@]1(C)CCC(=O)C(C)(C)[C@@H]1C[C@@H]3O | > 100 | > 50 | 11.4 | 132 | – | – | – | – |
| C[C@H](CCC=C(CO)CO)[C@H]1C[C@@H](O)[C@@]2(C)C3=C(C(=O)C[C@]12C)[C@@]1(C)CCC(=O)C(C)(C)[C@@H]1CC3 | > 100 | > 50 | > 200 | > 200 | – | – | – | – |
| COc1cccc2c1C(=O)c1c(O)c3c(c(O)c1C2=O)C[C@@](O)(C(=O)CO)C[C@@H]3O[C@H]1C[C@H](N)[C@H](O)[C@H](C)O1 [DOXORUBICIN] | – | – | – | 2 | – | – | – | – |
| C[C@H](CC[C@H](O)[C@](C)(O)CO)[C@H]1CC[C@@]2(C)C3=CC[C@H]4C(C)(C)C(=O)CC[C@]4(C)C3=CC[C@]12C [GANODERMANONTRIOL] | 16.8 | > 50 | 80.9 | 106 | – | – | – | – |
| C[C@H]1O[C@H](O[C@H]2[C@H](O)[C@@H](O)[C@@H](O[C@H]3[C@H](O)[C@@H](O)C(O)O[C@@H]3CO)O[C@@H]2CO)[C@H](O)[C@@H](O)[C@@H]1N[C@H]1C=C(CO)[C@@H](O)[C@H](O)[C@H]1O (stereo partly drawn) [ACARBOSE] | – | 273 | – | – | – | – | – | – |
| CC(=O)O[C@H]1C(=O)C2=C(C(=O)C[C@H]3[C@](C)(CO)C(=O)CC[C@]23C)[C@]2(C)C(=O)C[C@H]([C@H](C)CC/C=C(\C)C(=O)O)[C@@]12C | 20.5 | > 50 | 18.2 | > 200 | – | – | – | – |
| CC(C)=CCC/C(C)=C/CC/C(=C/Cc1cc(O)ccc1O)C(=O)OC[C@@](C)(O)[C@@H](O)CC[C@@H](C)[C@H]1CC[C@@]2(C)C3=CC[C@H]4C(C)(C)C(=O)CC[C@]4(C)C3=CC[C@]12C | 18.9 | 13.6 | 48.6 | 58.4 | 1.5 | 8.4 | – | – |
| CC(=O)O[C@H]1C(=O)[C@@]2(C)[C@H]([C@H](OC(=O)c3ccccc3)[C@]3(O)C[C@H](OC(=O)[C@H](O)[C@@H](NC(=O)c4ccccc4)c4ccccc4)C(C)=C1C3(C)C)[C@]1(OC(C)=O)CO[C@@H]1C[C@@H]2O [PACLITAXEL] | – | – | 0.9 | – | – | – | – | – |
| C/C(=C/CC[C@@H](C)[C@H]1CC[C@@]2(C)C3=C(C(O)C[C@]12C)[C@@]1(C)CCC(=O)C(C)(C)[C@@H]1CC3=O)C(=O)O (stereo partly drawn) | > 100 | > 50 | > 200 | > 200 | – | – | – | – |
| CC(C)=CCC/C(C)=C/CC/C(=C\Cc1cc(O)ccc1O)C(=O)O[C@@H](CC[C@@H](C)[C@H]1CC[C@@]2(C)C3=CC[C@H]4C(C)(C)C(=O)CC[C@]4(C)C3=CC[C@]12C)[C@](C)(O)CO | > 100 | > 50 | 104 | > 200 | > 50 | > 50 | – | – |
| C/C(=C\CC[C@@H](C)[C@H]1CC[C@@]2(C)C3=C(C(=O)[C@H](O)[C@]12C)[C@@]1(C)CCC(=O)[C@@](C)(CO)[C@@H]1C[C@@H]3O)C(=O)O | 66.9 | > 50 | 19.7 | > 200 | – | – | – | – |
| C/C(=C/CC[C@@H](C)[C@H]1CC[C@@]2(C)C3=CC[C@H]4C(C)(C)C(=O)CC[C@]4(C)C3=CC[C@]12C)C(=O)O [GANODERIC ACID S] | 12.5 | > 50 | 65.2 | 75.2 | – | – | – | – |
| C[C@H](CCC=C(CO)CO)[C@H]1CC[C@@]2(C)C3=C(C(=O)C[C@]12C)[C@@]1(C)CCC(=O)C(C)(C)[C@@H]1CC3=O | 32.9 | > 50 | 115 | 24.2 | – | – | – | – |
| C/C(=C\CC[C@@H](C)[C@H]1CC(=O)[C@@]2(C)C3=C(C(=O)C[C@]12C)[C@@]1(C)CCC(=O)[C@@](C)(COC(=O)C[C@@](C)(O)CC(=O)O)[C@@H]1CC3=O)C(=O)O | 13.3 | > 50 | 14.4 | > 200 | – | – | – | – |
| C[C@H](CCC=C(CO)CO)[C@H]1CC[C@@]2(C)C3=CC[C@H]4C(C)(C)C(=O)CC[C@]4(C)C3=CC[C@]12C [GANODERIOL F] | > 100 | > 50 | 54.9 | 79.5 | – | – | – | – |
| C/C(=C/CC[C@@H](C)[C@H]1CC[C@@]2(C)C3=C(CC[C@]12C)[C@@]1(C)CCC(=O)C(C)(C)[C@@H]1CC3=O)C(=O)O (stereo in doubt; 18) [GANODERIC ACID DM] | 9.5 | > 50 | – | 81.6 | – | – | 18.8 | – |
| CC(=O)O[C@H]1C(=O)C2=C([C@@H](O)C[C@H]3[C@](C)(CO)C(=O)CC[C@]23C)[C@]2(C)C(=O)C[C@H]([C@H](C)CC/C=C(\C)C(=O)O)[C@@]12C | 97.5 | > 50 | 147 | 88.3 | – | – | – | – |
| CC(=O)O[C@H]1C(=O)C2=C([C@@H](O)C[C@H]3[C@](C)(COC(=O)C[C@@](C)(O)CC(=O)O)C(=O)CC[C@]23C)[C@]2(C)C(=O)C[C@H]([C@H](C)CC/C=C(\C)C(=O)O)[C@@]12C | 26.4 | > 50 | 12.3 | 110 | – | – | – | – |
| C[C@H](CCC=C(CO)CO)[C@H]1CC[C@@]2(C)C3=C(CC[C@]12C)[C@@]1(C)CCC(=O)C(C)(C)[C@@H]1CC3=O | 12.6 | > 50 | 41.6 | > 200 | – | – | – | – |
| CC(=O)O[C@H]1C(=O)C2=C([C@@H](O)C[C@H]3[C@](C)(CO)C(=O)CC[C@]23C)[C@]2(C)CC[C@H]([C@H](C)CC/C=C(\C)C(=O)O)[C@@]12C | 26.6 | > 50 | > 200 | > 200 | – | – | – | – |
| C[C@H](CCC=C(CO)CO)[C@H]1C[C@@H](O)[C@@]2(C)C3=CC[C@H]4C(C)(C)C(=O)CC[C@]4(C)C3=CC[C@]12C | > 100 | > 50 | 76.6 | 103 | – | – | – | – |
| C/C(=C\CC[C@@H](C)[C@H]1CC[C@@]2(C)C3=CC[C@H]4C(C)(C)[C@@H](O)CC[C@]4(C)C3=CC[C@]12C)C(=O)O [GANODERIC ACID Y] | 8.6 | > 50 | 17.5 | 180 | – | – | – | – |
| C/C(=C\CC[C@@H](C)[C@H]1CC(=O)[C@@]2(C)C3=C(C(=O)[C@H](O)[C@]12C)[C@@]1(C)CCC(=O)[C@@](C)(COC(=O)C[C@@](C)(O)CC(=O)O)[C@@H]1CC3=O)C(=O)O | 10.7 | > 50 | 22.6 | > 200 | – | – | – | – |
| C/C(=C/CC[C@@H](C)[C@H]1CC[C@@]2(C)C3=C(CC[C@]12C)[C@@]1(C)CCC(=O)C(C)(C)[C@@H]1CC3=O)C(=O)O (stereo in doubt; 21) [GANODERIC ACID DM] | 56.1 | – | – | – | – | – | 55.4 | 149 |
| C/C(=C\CC[C@@H](C)[C@H]1CC[C@@]2(C)C3=C(CC[C@]12C)[C@@]1(C)CCC(=O)C(C)(C)[C@@H]1CC3=O)CO [GANODERONE A] | > 100 | 13.7 | 27.7 | 28.5 | – | – | – | – |
| CC(C)c1c(C(=O)Nc2ccccc2)c(-c2ccccc2)c(-c2ccc(F)cc2)n1CC[C@@H](O)C[C@@H](O)CC(=O)O [ATORVASTATIN] | 32.1 | – | – | – | – | – | – | – |
